Here are results for 15 molecules from ChEMBL document CHEMBL4007469, “Design and synthesis of dalbergin analogues and evaluation of anti-osteoporotic activity” (Bioorg Med Chem Lett, 2017).

Broadly, the EC50 is the concentration that produces a half-maximal response.

Activity calls are given as the source filed them. The calls are words filed in the database; no cut-off is given here.

Assay [1] in a line: Induction of osteoblast differentiation in mouse calvarial cells assessed as increase in ALP activity using PNPP as substrate after 48 hrs. Particulars: Calvarial cell. It counts as functional, cell-based.
The test system of the next assay is Calvarial cell. As to the kind of experiment: Induction of mineralization in mouse calvarial cells assessed as calcium nodule formation at Emax incubated for 12 days by alizarin red-S staining based spectrophotometric method. It counts as functional. The gist of the method:
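Primary mouse calvarial osteoblasts treated with or without compound for 12 days, fixed in 4% formaldehyde, stained with alizarin red-S, and the stain extracted and quantified by the acetic acid method.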

The nature of assay [2]: Induction of osteoblast differentiation in mouse calvarial cells assessed as compound concentration required for maximum increase in ALP activity using PNPP as substrate after 48 hrs. It counts as functional, Calvarial cell.

For `COc1cc2oc(=O)cc(-c3ccccc3)c2cc1OCCN1CCN(C)CC1`, the EC50 in assay [1] amounted to 14.8 nM. Further, the outcome with Calvarial cell was Active. Moreover, the “Concentration giving maximal ALP increase” value in assay [2] turned out to be 1 pM.

As for `CCN1CCN(CCCOc2cc3c(-c4ccccc4)cc(=O)oc3cc2OC)CC1`, in assay [1], the EC50 came to 27.9 nM. Also, in assay [2], the “Concentration giving maximal ALP increase” value was 10000 pM.

With `COc1cc2oc(=O)cc(-c3ccccc3)c2cc1OCCCCCN1CCCCC1`, in assay [1], the EC50 was 10.8 nM. The result in the assay on Calvarial cell was Active. Moreover, the “Concentration giving maximal ALP increase” value in assay [2] was 1 pM.

In the case of `CCN1CCN(CCOc2cc3c(-c4ccccc4)cc(=O)oc3cc2OC)CC1`, in assay [1], the EC50 is 13.6 nM. Also, the result with Calvarial cell was Active. The “Concentration giving maximal ALP increase” value in assay [2] is 1 pM.

As to `COc1cc2oc(=O)cc(-c3ccccc3)c2cc1OCCCBr`, the EC50 in assay [1] is 5.9 nM. Also, the outcome with Calvarial cell was Active. For the same molecule, the “Concentration giving maximal ALP increase” value in assay [2] is 100 pM.

Turning to `CCN1CCN(CCCCCOc2cc3c(-c4ccccc4)cc(=O)oc3cc2OC)CC1`, the 50% effective concentration (EC50) in assay [1] is 12400 nM.

Regarding `COc1cc2oc(=O)cc(-c3ccccc3)c2cc1OCCCN1CCN(C)CC1`, the EC50 in assay [1] was determined as 9.42 nM. The “Concentration giving maximal ALP increase” value in assay [2] is 100 pM.

For the molecule `COc1cc2oc(=O)cc(-c3ccccc3)c2cc1OCCCl`, the concentration for a half-maximal effect (EC50) in assay [1] stood at 19.4 nM. The “Concentration giving maximal ALP increase” value in assay [2] came to 1 pM.

In the case of `C/C=C(\C)C(=O)Oc1cc2c(-c3ccccc3)cc(=O)oc2cc1OC`, the concentration giving a half-maximal response (EC50) in assay [1] came out at 1.1 nM. The “Concentration giving maximal ALP increase” value in assay [2] is 1e+06 pM.

Consider `COc1cc2oc(=O)cc(-c3ccccc3)c2cc1OC(=O)Cc1cccs1`, for which, in assay [1], the concentration for a half-maximal effect (EC50) was 7.4 nM. For the same molecule, the “Concentration giving maximal ALP increase” value in assay [2] turned out to be 10000 pM.

As for `COc1cc2oc(=O)cc(-c3ccccc3)c2cc1OCCCCCBr`, in assay [1], the concentration giving a half-maximal response (EC50) was found to be 5.7 nM. The result in the assay on Calvarial cell was Active. The “Concentration giving maximal ALP increase” value in assay [2] was 10000 pM.

For the molecule `COc1cc2oc(=O)cc(-c3ccccc3)c2cc1OCCN1CCOCC1`, the concentration giving a half-maximal response (EC50) in assay [1] turned out to be 11.7 nM. The outcome in the assay with Calvarial cell was Active. Further, the “Concentration giving maximal ALP increase” value in assay [2] is on record as 1 pM.

`COc1cc2oc(=O)cc(-c3ccccc3)c2cc1OC(=O)c1ccc(Br)cc1`: the concentration giving a half-maximal response (EC50) in assay [1] came to 0.8 nM. Also, the “Concentration giving maximal ALP increase” value in assay [2] is 1e+06 pM.

`COc1cc2oc(=O)cc(-c3ccccc3)c2cc1OCCCCCN1CCOCC1`: the concentration giving a half-maximal response (EC50) in assay [1] is 900 nM. For the same molecule, in the assay with Calvarial cell, the result was Active. Besides, the “Concentration giving maximal ALP increase” value in assay [2] amounted to 10000 pM.

As for `COc1cc2oc(=O)cc(-c3ccccc3)c2cc1OCCCN1CCCCC1`, the EC50 in assay [1] stood at 7.6 nM. For the same molecule, the result with Calvarial cell was Active. Moreover, the “Concentration giving maximal ALP increase” value in assay [2] turned out to be 1 pM.
